The source of these data is paper PMC7104901 (Diabetes Technology & Therapeutics, 2020).

What all share (assay type): in vivo, human
The subject of series [1] is subjects with type 1 diabetes. In words: Euglycemic clamp pharmacodynamics. To be noted: for Clamp stopped prematurely due to BG reaching threshold (≥200 mg/dL for 30 min): number of subjects after 0.3 U/kg single dose; for GIR-AUC0–12h treatment ratio, point estimate (90% CI): 0.3 U/kg single dose, euglycemic clamp. In short, it runs like this: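 Randomized, double-blind, 3-period crossover in adult males with T1D; fasted single 0.3 U/kg subcutaneous dose after basal-insulin washout (≥48 h), glulisine stopped ≥10 min predose, BG stable ≥1 h without glucose. A Biostator tracked arterialized venous BG and GIR continuously for 12 h, calibrated every 30 min. Stopped early if BG exceeded 200 mg/dL without glucose for 30 min. Weight-standardized GIR-AUC0–12h given as ratio of geometric means (90% CI).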

Series [2] is described as follows: Plasma insulin aspart pharmacokinetics after single subcutaneous dose. To be noted: linear mixed effects model, 0.3 U/kg single dose. In short, it runs like this:
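Adults with type 1 diabetes, off basal insulin ≥48 h and fasted overnight, clamped at blood glucose 100 mg/dL before subcutaneous dosing. Plasma was separated within 20 min and stored at −60 to −80°C. Samples were assayed by LC-MS/MS (100–8000 pg/mL, LLOQ 100 pg/mL) and censored at any rescue insulin. AUCs used the log-linear trapezoidal rule. Log-parameters were analysed by mixed model and back-transformed with 90% CI.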

For series [3], the system named is subjects with type 1 diabetes. Description: Safety and tolerability. The settings on record: single 0.3 U/kg dose. A digest of the protocol:
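Adult males with T1D each got a fasted single subcutaneous 0.3 U/kg dose per period in a double-blind 3-period crossover under 12 h euglycemic clamp. Safety was assessed by 12-lead ECG, vital signs, routine laboratory tests, physical examination, adverse event reporting and injection-site reaction assessment. Treatment-emergent events were counted as subjects reporting per treatment.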

The mark [4] stands for this setting: ratio of geometric means vs. NN-Asp-EU.
Where [5] appears, read: ratio of geometric means vs. NN-Asp-US.

Take insulin aspart [NN-Asp-EU]: in series [1], the “Clamp stopped prematurely due to BG reaching threshold (≥200 mg/dL for 30 min)” value (from here on “Clamp stopped prematurely due”) worked out at 15 subjects.

In the case of insulin aspart [SAR-Asp], in series [2] (setting [4]), the “INS-AUCinf treatment ratio, point estimate (90% CI)” value is recorded as 0.92 (0.88–0.96); the “INS-AUClast treatment ratio, point estimate (90% CI)” value is reported as 0.93 (0.88–0.97); the “INS-Cmax treatment ratio, point estimate (90% CI)” value is recorded as 0.97 (0.90–1.05). In addition, in series [2] (setting [5]), the “INS-AUCinf treatment ratio, point estimate (90% CI)” value is given as 0.92 (0.88–0.96); the “INS-AUClast treatment ratio, point estimate (90% CI)” value is listed as 0.93 (0.89–0.98); the “INS-Cmax treatment ratio, point estimate (90% CI)” value is reported as 0.93 (0.87–1.01). Besides, the Tolerability entry in series [3] was “well tolerated”. The “Clamp stopped prematurely due” value in series [1] was 17 subjects. The “GIR-AUC0–12h treatment ratio, point estimate (90% CI)” value in series [1] (setting [4]) is listed as 0.96 (0.89–1.04). In addition, in series [1] (setting [5]), the “GIR-AUC0–12h treatment ratio, point estimate (90% CI)” value was 0.99 (0.91–1.07).

In the case of insulin aspart [NN-Asp-US], in series [2] (setting [4]), the “INS-AUCinf treatment ratio, point estimate (90% CI)” value is on record as 1.00 (0.95–1.04); the “INS-AUClast treatment ratio, point estimate (90% CI)” value is 1.00 (0.95–1.05); the “INS-Cmax treatment ratio, point estimate (90% CI)” value is given as 1.04 (0.96–1.12). Moreover, the “Clamp stopped prematurely due” value in series [1] came out at 18 subjects. The “GIR-AUC0–12h treatment ratio, point estimate (90% CI)” value in series [1] (setting [4]) is 0.97 (0.90–1.05).
